Tests used:
[1] = system: Human immunodeficiency virus 1; assay: Effective concentration required to achieve 50% protection of MT-4 cells against the cytopathic effect of HIV-1.; assay type: functional, organism-based; conditions: Human immunodeficiency virus 1, MT4
Outline: (§1)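 MT-4 cells were infected with HIV-1 or mock-infected, then incubated with a range of test-compound concentrations. IC50 is the concentration giving 50% protection against HIV-1-induced cytopathic effect. CC50 is the concentration reducing viability of mock-infected cells by 50%. SI is CC50/IC50. Most determinations were run in duplicate and averaged.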

MT4 [2] = assay: Selectivity index measured as the ratio of CC50/IC50 values.; assay type: functional; outline: as §1
MT4 [3] = assay: (§2) Cytotoxic concentration required to reduce the viability of mock-infected MT-4 cells by 50%.; assay type: functional; conditions: Homo sapiens; outline: as §1
MT4 [4] = assay: Effective concentration required to achieve 50% protection of MT-4 cells against the cytopathic effect of HIV-1; I = Inactive; assay type: functional, cell-based, Homo sapiens; outline: as §1
MT4 [5] = assay: as §2; assay type: functional, cell-based; conditions: Homo sapiens; outline: as §1

| SMILES | IC50 [1] [µM] | Selectivity index (MT4 [2]) | CC50 (MT4 [3]) [µM] | IC50 (MT4 [4]) | CC50 (MT4 [5]) [µM] |
| --- | --- | --- | --- | --- | --- |
| C=CC(=C)CN1Cc2cccc3nc(O)n(c23)CC1C (configuration not stated) | 71 | 4 | 290 |  |  |
| CC1Cn2c(O)nc3cccc(c32)CN1Cc1ncc[nH]1 (configuration not stated) |  |  | 685 | Not Active |  |
| CC1Cn2c(O)nc3cccc(c32)CN1C/C=C\c1ccccc1 (configuration not stated) | 122 | 3 | 388 |  |  |
| CCN1Cc2cccc3nc(O)n(c23)CC1C (configuration not stated) |  |  | 592 | Not Active |  |
| C=CCN1Cc2cccc3[nH]c(=O)n(c23)CC1C (configuration not stated) | 70 | 10 | 670 |  |  |
| CCCN1Cc2cccc3[nH]c(=O)n(c23)CC1C (configuration not stated) | 90 | 8 | 722 |  |  |
| CC(=O)CN1Cc2cccc3nc(O)n(c23)CC1C (configuration not stated) |  |  | 760 | Not Active |  |
| O=c1[nH]cnc2c1ncn2[C@H]1CC[C@@H](CO)O1 [DIDANOSINE] | 5.5 | 191 | 1050 |  |  |
| CCCCN1Cc2cccc3nc(O)n(c23)CC1C (configuration not stated) | 100 | 5 | 501 |  |  |
| C=C(Br)CN1Cc2cccc3nc(O)n(c23)CC1C (configuration not stated) | 62 | 7 | 416 |  |  |
| CC1Cn2c(O)nc3cccc(c32)CN1Cc1ccc[nH]1 (configuration not stated) |  |  | 92 | Not Active |  |
| C#CC(C)=CCN1Cc2cccc3nc(O)n(c23)CC1C (configuration not stated) |  |  | 707 | Not Active |  |
| C=C(Cc1ccccc1)CN1Cc2cccc3nc(O)n(c23)CC1C (configuration not stated) |  |  | 572 | Not Active |  |
| Cc1cn([C@H]2C[C@H](N=[N+]=[N-])[C@@H](CO)O2)c(=O)[nH]c1=O [ZIDOVUDINE] | 0.0015 | 6200 | 9.3 |  |  |
| C[C@H]1Cn2c(O)nc3cccc(c32)CN1 |  |  | 901 | Not Active |  |
| C=C(CC)CN1Cc2cccc3nc(O)n(c23)CC1C (configuration not stated) | 37 | 2 | 66 |  |  |
| CC(C)=C(C)CN1Cc2cccc3nc(O)n(c23)CC1C (configuration not stated) |  |  | > 876 | Not Active |  |
| CC(C)=CCC/C(C)=C\CN1Cc2cccc3nc(O)n(c23)CC1C (configuration not stated) |  |  | 44 | Not Active |  |
| CC(C)CN1Cc2cccc3nc(O)n(c23)CC1C (configuration not stated) |  |  | 82 | Not Active |  |
| COC(=O)/C=C/CN1Cc2cccc3nc(O)n(c23)CC1C (configuration not stated) |  |  | 252 | Not Active |  |
| CC1Cn2c(O)nc3cccc(c32)CN1CC1CC1 (configuration not stated) | 44 | 13 | 588 |  |  |
| C/C=C/C=C/CN1Cc2cccc3nc(O)n(c23)CC1C (configuration not stated) |  |  | 378 | Not Active |  |
| CC(C)N1Cc2cccc3nc(O)n(c23)CC1C (configuration not stated) |  |  | 65 | Not Active |  |
| CC(=O)N1Cc2cccc3nc(O)n(c23)CC1C (configuration not stated) |  |  | 175 | Not Active |  |
| C(=NC1CCCCC1)=NC1CCCCC1 [DICYCLOHEXYLCARBODIIMIDE] | 0.137 | 1693 | 232 |  |  |

| SMILES | IC50 [1] [µM] | Selectivity index (MT4 [2]) | CC50 (MT4 [3]) [µM] | IC50 (MT4 [4]) | CC50 (MT4 [5]) [µM] |
| --- | --- | --- | --- | --- | --- |
| C/C=C(/C)CN1Cc2cccc3nc(O)n(c23)CC1C (configuration not stated) | 29 | 4 | 106 |  |  |
| C=C(CN1Cc2cccc3nc(O)n(c23)CC1C)c1ccccc1 (configuration not stated) |  |  | 3 | Not Active |  |
| C/C=C\CN1Cc2cccc3nc(O)n(c23)CC1C (configuration not stated) | 35 | 16 | 560 |  |  |
| CC1Cn2c(O)nc3cccc(c32)CN1CC#N (configuration not stated) |  |  | 508 | Not Active |  |
| C[C@@H]1Cn2c(O)nc3cccc(c32)CN1 |  |  | 901 | Not Active |  |
| C#CCN1Cc2cccc3nc(O)n(c23)CC1C (configuration not stated) | 580 |  | 990 |  |  |
| CC1Cn2c(O)nc3cccc(c32)CN1CCO (configuration not stated) |  |  | 776 | Not Active |  |
| C=CCN1Cc2cccc3[nH]c(=O)n(c23)C[C@@H]1C | 66 | 10 | 670 |  |  |
| C=C(CN1Cc2cccc3nc(O)n(c23)CC1C)C(C)C (configuration not stated) |  |  | 18 | Not Active |  |
| C/C=C/CN1Cc2cccc3nc(O)n(c23)CC1C (configuration not stated) | 58 | 8 | 443 |  |  |
| CC(C)=CCN1Cc2cccc3nc(O)n(c23)C[C@@H]1C | 4 | 105 | 427 |  |  |
| C=C(C)CN1Cc2cccc3[nH]c(=O)n(c23)C[C@@H]1C | 19 | 11 | 222 |  |  |
| CC(C)OCCN1Cc2cccc3nc(O)n(c23)CC1C (configuration not stated) |  |  | 504 | Not Active |  |
| CC(C)=CCN1Cc2cccc3nc(O)n(c23)CC1C (configuration not stated) | 12.5 | 33 | 416 |  |  |
| CC1Cn2c(O)nc3cccc(c32)CN1C/C=C/c1ccccc1 (configuration not stated) |  |  | > 783 | Not Active |  |
| CC(C)=CCN1Cc2cccc3nc(O)n(c23)C[C@H]1C | 22 | 20 | 450 |  |  |
| C#C/C(C)=C/CN1Cc2cccc3nc(O)n(c23)CC1C (configuration not stated) |  |  | 18 | Not Active |  |
| CC1Cn2c(O)nc3cccc(c32)CN1Cc1ccco1 (configuration not stated) | 106 | 5 | 529 |  |  |
| CC1Cn2c(O)nc3cccc(c32)CN1CC1=CCCCC1 (configuration not stated) |  |  | 212 | Not Active |  |
| C=C(CN1Cc2cccc3nc(O)n(c23)CC1C)C(=O)OCC (configuration not stated) |  |  | 3 | Not Active |  |
| C=CCN1Cc2cccc3[nH]c(=O)n(c23)C[C@H]1C |  |  |  | Not Active | 592 |
| COC(=O)CN1Cc2cccc3nc(O)n(c23)CC1C (configuration not stated) | 855 |  | 925 |  |  |
| C=CCCN1Cc2cccc3nc(O)n(c23)CC1C (configuration not stated) | 50 | 11 | 552 |  |  |
| C#C/C=C/CN1Cc2cccc3nc(O)n(c23)CC1C (configuration not stated) |  |  | 370 | Not Active |  |
| C=C(C)CN1Cc2cccc3[nH]c(=O)n(c23)CC1C (configuration not stated) | 47 | 15 | 665 |  |  |

Reference: ChEMBL document CHEMBL1125252, “Synthesis and anti-HIV-1 activity of 4,5,6,7-tetrahydro-5-methylimidazo[4,5,1-jk][1,4]benzodiazepin- 2(1H)-one (TIBO) derivatives” (J Med Chem, 1991)
